From ChEMBL document CHEMBL1137730, “Synthesis and antiparasitic and antifungal evaluation of 2'-arylsubstituted-1H,1'H-[2,5']bisbenzimidazolyl-5-carboxamidines” (Eur J Med Chem, 2009)
Values after ≈ are worked out from the molar mass of the structure shown.

Key:
[1] = system: Candida albicans; test: Antifungal activity against Candida albicans ATCC 10231 by macro-broth dilution method; type: functional
Procedure, shortened: (§1)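 Macro-broth (tube) dilution; compounds and reference drugs dissolved in water or 40% DMSO-water as 400 µg/mL stock, brought to 100 µg/mL in the first tube by 4-fold dilution with culture medium and fungal suspension. Result reported as MIC.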

[2] = system: Leishmania donovani; test: Antiparasitic activity against Leishmania donovani MHOM-ET/67/L82 at 0.81 ug/ml; type: functional
[3] = system: L6; test: Cytotoxicity against rat L6 cells by alamar blue assay; type: cell-based
Procedure, shortened: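 Rat L-6 myoblasts in culture; viability read by Alamar Blue.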

[4] = system: Trypanosoma cruzi; test: Antiparasitic activity against Trypanosoma cruzi Tulahuen C4 containing lacz gene at 4.85 ug/ml; type: functional; details: Tulahen C4
[5] = system: Leishmania donovani; test: Antiparasitic activity against Leishmania donovani MHOM-ET/67/L82 at 4.85 ug/ml; type: functional
[6] = system: Trypanosoma brucei rhodesiense; test: Antiparasitic activity against Trypanosoma brucei rhodesiense STIB900; type: functional, organism-based
[7] = system: Pichia kudriavzevii; test: Antifungal activity against Candida krusei ATCC 6258 by macro-broth dilution method; type: functional; procedure, shortened: as §1
[8] = system: Plasmodium falciparum; test: Antiparasitic activity against Plasmodium falciparum K1; type: functional, organism-based
[9] = system: Trypanosoma cruzi; test: Antiparasitic activity against Trypanosoma cruzi Tulahuen C4 containing lacz gene at 0.81 ug/ml; type: functional; details: Tulahen C4

SMILES	MIC [1]	inhibition at 0.81 µg/mL [2]	IC50 [3]	inhibition at 4.85 µg/mL [4]	inhibition at 4.85 µg/mL [5]	IC50 [6]	MIC [7]	IC50 [8]	inhibition at 0.81 µg/mL [9]
N=C(N)c1ccc2[nH]c(-c3ccc4nc(-c5ccc(OCc6ccccc6)cc5)[nH]c4c3)nc2c1	12.5 µg/mL (≈ 27.3 µM)	≤ 50%	17.4 µg/mL (≈ 37.9 µM)	≤ 70%	≤ 70%	0.81 µg/mL (≈ 1.77 µM)	25 µg/mL (≈ 54.5 µM)	0.017 µg/mL (≈ 0.0371 µM)	≤ 50%
COc1ccc(Oc2ccc(-c3nc4ccc(-c5nc6cc(C(=N)N)ccc6[nH]5)cc4[nH]3)cc2)cc1OC	3.12 µg/mL (≈ 6.18 µM)	≤ 50%	29.4 µg/mL (≈ 58.3 µM)	≤ 70%	≤ 70%	0.036 µg/mL (≈ 0.0714 µM)	6.25 µg/mL (≈ 12.4 µM)	0.015 µg/mL (≈ 0.0297 µM)	≤ 50%
COc1ccc(-c2nc3ccc(-c4nc5cc(C(=N)N)ccc5[nH]4)cc3[nH]2)cc1OC	25 µg/mL (≈ 60.6 µM)	≤ 50%	> 90 µg/mL	≤ 70%	≤ 70%	0.06 µg/mL (≈ 0.145 µM)	25 µg/mL (≈ 60.6 µM)	0.008 µg/mL (≈ 0.0194 µM)	≤ 50%
COc1cc(-c2nc3ccc(-c4nc5cc(C(=N)N)ccc5[nH]4)cc3[nH]2)ccc1OCc1ccccc1	25 µg/mL (≈ 51.2 µM)	≤ 50%	19.8 µg/mL (≈ 40.5 µM)	≤ 70%	≤ 70%	0.57 µg/mL (≈ 1.17 µM)	50 µg/mL (≈ 102 µM)	0.023 µg/mL (≈ 0.0471 µM)	≤ 50%
N=C(N)c1ccc2[nH]c(-c3ccc4nc(-c5cc(F)ccc5Oc5ccc(Cl)cc5)[nH]c4c3)nc2c1	50 µg/mL (≈ 101 µM)	≤ 50%	> 90 µg/mL	≤ 70%	≤ 70%	–	50 µg/mL (≈ 101 µM)	0.634 µg/mL (≈ 1.28 µM)	≤ 50%
N=C(N)c1ccc2[nH]c(-c3ccc4nc(-c5ccc(Oc6ccc(Cl)cc6)cc5)[nH]c4c3)nc2c1	25 µg/mL (≈ 52.2 µM)	≤ 50%	46 µg/mL (≈ 96 µM)	≤ 70%	≤ 70%	0.708 µg/mL (≈ 1.48 µM)	25 µg/mL (≈ 52.2 µM)	0.028 µg/mL (≈ 0.0585 µM)	≤ 50%
N=C(N)c1ccc2[nH]c(-c3ccc4nc(-c5cccc6ccccc56)[nH]c4c3)nc2c1	0.78 µg/mL (≈ 1.94 µM)	≤ 50%	8.72 µg/mL (≈ 21.7 µM)	≤ 70%	≤ 70%	0.48 µg/mL (≈ 1.19 µM)	12.5 µg/mL (≈ 31.1 µM)	0.016 µg/mL (≈ 0.0398 µM)	≤ 50%
COc1ccc(-c2nc3ccc(-c4nc5cc(C(=N)N)ccc5[nH]4)cc3[nH]2)cc1	> 100 µg/mL	–	10 µg/mL (≈ 26.1 µM)	–	–	0.009 µg/mL (≈ 0.0235 µM)	–	0.015 µg/mL (≈ 0.0392 µM)	–
COc1cc(OC)cc(-c2nc3ccc(-c4nc5cc(C(=N)N)ccc5[nH]4)cc3[nH]2)c1	50 µg/mL (≈ 121 µM)	≤ 50%	25.5 µg/mL (≈ 61.8 µM)	≤ 70%	≤ 70%	0.59 µg/mL (≈ 1.43 µM)	50 µg/mL (≈ 121 µM)	0.017 µg/mL (≈ 0.0412 µM)	≤ 50%
OC(Cn1cncn1)(Cn1cncn1)c1ccc(F)cc1F [FLUCONAZOLE]	0.78 µg/mL (≈ 2.55 µM)	–	–	–	–	–	25 µg/mL (≈ 81.6 µM)	–	–
Nc1nc(N)nc(Nc2ccc([As]3SCC(CO)S3)cc2)n1 (stereo not drawn) [MELARSOPROL]	–	–	–	–	–	0.003 µg/mL	–	–	–
